# Laboratory results as given in ChEMBL document CHEMBL1128275, “Amino-substituted 2-[2'-(dimethylamino)ethyl]-1,2-dihydro-3H- dibenz[de,h]isoquinoline-1,3-diones. Synthesis, antitumor activity, and quantitative structure--activity relationship” (J Med Chem, 1995).
# Experiments:
# [1] = Toxicity ratio of quotient of the IC50 in myocytes divided by the average IC50 for three tumor cell lines; type: cell-based; conditions: myocytes and three tumor cell lines; read-out: Toxicity ratio
# Method in brief: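 Calculated ratio: myocyte IC50 (neonatal rat heart cells, 1 h exposure, ATP/protein end point) divided by the mean IC50 across A375 melanoma, OVCAR-3 ovarian and sensitive L1210 leukemia cells under continuous exposure.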
# L1210 [2] = test: Anti-tumor activity against murine L1210 sensitive cell line by using MTT assay; type: functional, cell-based; conditions: Mus musculus
# L1210 [3] = test: Antitumor activity against murine L1210 resistant cell line by using MTT assay; type: functional, cell-based; conditions: Mus musculus
# OVCAR-3 = test: Anti-tumor activity against human OVCAR-3 ovarian cancer cell lines by using MTT assay; type: functional, cell-based
# Method in brief: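 Human tumor lines (A375 melanoma; OVCAR-3 ovarian carcinoma resistant to standard drugs) under continuous exposure, read by sulforhodamine B or MTT. Drugs from DMSO stocks diluted in PBS pH 7.4, 10^1–10^-5 μg/mL half-log, DMSO ≤0.1%, 37 °C, 5% CO2. MTT: 6 days then 4 h dye, A570. SRB: 8 days, TCA fixation, 0.4% SRB stain, OD 564 nm. Six wells per concentration; IC50 averaged.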
# [4] = Cardiotoxicity was measured by using Neonatal rat heart myocyte assay; type: toxicity, tissue-based
# Method in brief: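 Neonatal rat heart myocytes in culture, 1 h drug exposure; cytotoxicity taken as the concentration lowering the ATP/protein ratio to 0.5, reported as IC50.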
# Mus musculus [5] = test: The percent increase in life span of compound was measured against P388 Leukemia in mice at a dose of 10 mg/kg on days 1,5 and 9; type: functional
# Method in brief: (§1)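 Standard NCI protocol: 10^6 freshly harvested P388 cells injected ip into 10 adult male DBA/2J mice on day 0; compound given ip on days 1, 5 and 9; control group of 10 mice given tumor cells and saline on the same days. %ILS = 100 × (treated − control lifespan)/control lifespan, using group median lifespans.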
# WiDr [6] = test: Activity against sensitive cell line of WiDr human colon tumor; type: functional, cell-based
# Method in brief: (§2)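 WiDr colon cells, sensitive line and a subline selected for resistance to mitoxantrone; MTT assay with continuous drug exposure. Compounds as hydrochlorides, dissolved in DMSO then serially diluted in PBS pH 7.4, 10^1–10^-5 μg/mL in half-log steps, DMSO ≤0.1% final.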
# Mus musculus [7] = test: The percent increase in life span of compound was measured against P388 Leukemia cells in mice at a dose of 4 mg/kg on days 1,5 and 9; type: functional; method in brief: as §1
# Mus musculus [8] = test: The percent increase in life span of compound was measured against P388 Leukemia in mice at a dose of 8 mg/kg on days 1,5 and 9; type: functional; method in brief: as §1
# WiDr [9] = test: Activity against resistant cell line of WiDr human colon tumor; type: functional, cell-based; method in brief: as §2
# Mus musculus [10] = test: The percent increase in life span of compound was measured against P388 Leukemia cells in mice at a dose of 10 mg/kg on days 1,5 and 9; type: functional; method in brief: as §1
# Mus musculus [11] = test: The percent increase in life span of compound was measured against P388 Leukemia in mice at a dose of 15 mg/kg on days 1,5 and 9; type: functional; method in brief: as §1
# Mus musculus [12] = test: The percent increase in life span of compound was measured against P388 Leukemia cells in mice at a dose of 5 mg/kg on days 1,5 and 9; type: functional
# Mus musculus [13] = test: The percent increase in life span of compound was measured against P388 Leukemia cells in mice at a dose of 4.5 mg/kg on days 1,5 and 9; type: functional; method in brief: as §1
# Mus musculus [14] = test: The percent increase in life span of compound was measured against P388 Leukemia cells in mice at a dose of 1.6 mg/kg on days 1,5 and 9; type: functional; method in brief: as §1
SMILES,IC50 (L1210 [2]) [µM],IC50 (L1210 [3]) [µM],IC50 (OVCAR-3) [µM],selectivity ratio [1],Cardiotoxicity [4] [µM],ILS at 10 mg/kg (Mus musculus [5]) [%],IC50 (WiDr [6]) [µM],ILS at 4 mg/kg (Mus musculus [7]) [%],ILS at 8 mg/kg (Mus musculus [8]) [%],IC50 (WiDr [9]) [µM],ILS at 10 mg/kg (Mus musculus [10]) [%],ILS at 15 mg/kg (Mus musculus [11]) [%],ILS at 5 mg/kg (Mus musculus [12]) [%],ILS at 4.5 mg/kg (Mus musculus [13]) [%],ILS at 1.6 mg/kg (Mus musculus [14]) [%]
CC(=O)Nc1ccc2c3c4c(cccc4cc2c1)C(=O)N(CCN(C)C)C3=O,0.114,0.17,0.013,7.7,0.487,,,,,,,,,,
CN(C)CCN1C(=O)c2cccc3cc4ccc(N)cc4c(c23)C1=O,0.0025,0.0027,0.02,34,0.943,109,0.0055,27,73,0.018,,,,,
CN(C)CCN1C(=O)c2cccc3cc4c(N)cccc4c(c23)C1=O,6.78,6.78,9.48,> 6.7,> 81.3,,,,,,,,,,
CN(C)CCN1C(=O)c2c(NC(=O)C(C)(C)C)ccc3cc4ccccc4c(c23)C1=O,0.862,0.172,0.493,> 25,> 24.63,,,,,,,,,,
CN(C)CCN1C(=O)c2cccc3cc4cccc(N)c4c(c23)C1=O,0.678,0.678,1.76,24,27.1,,,,,,,,,,
CC(=O)Nc1c2ccccc2c2c3c(cccc13)C(=O)N(CCN(C)C)C2=O,0.487,0.487,0.73,> 37,> 24.331,,,,,,,,,,
CC(=O)Nc1ccc2cc3ccccc3c3c2c1C(=O)N(CCN(C)C)C3=O,0.608,0.56,0.608,> 33,> 24.331,,,,,,,,,,
CC(=O)Nc1cccc2cc3cccc4c3c(c12)C(=O)N(CCN(C)C)C4=O,0.243,2.43,2.43,> 13.2,> 22.5,,,,,,,,,,
CN(C)CCN1C(=O)c2cccc3cc4ccc(NC(=O)C(C)(C)C)cc4c(c23)C1=O,0.2,0.2,0.15,55,11.025,,,,,,,,,,
CN(C)CCN1C(=O)c2cccc3cc(N)cc(c23)C1=O [AMONAFIDE],,,,30,48.4,,,,,,45,88,,,
CN(C)CCN1C(=O)c2cccc3cc4ccccc4c(c23)C1=O [AZONAFIDE],,,,44,1.983,63,0.01,,,0.015,,79,25,,
COc1cccc2c1C(=O)c1c(O)c3c(c(O)c1C2=O)C[C@@](O)(C(=O)CO)C[C@@H]3O[C@H]1C[C@H](N)[C@H](O)[C@H](C)O1 [DOXORUBICIN],0.035,3.88,0.035,181,11.064,,,,,,,,,113,
O=C1c2c(O)ccc(O)c2C(=O)c2c(NCCNCCO)ccc(NCCNCCO)c21 [MITOXANTRONE],0.005,0.039,0.0058,387,7.737,,0.01,,,1.4,,,,,200

# Now from value to molecule, other results behind:
IC50 (L1210 [2]) [µM],IC50 (L1210 [3]) [µM],IC50 (OVCAR-3) [µM],SMILES,selectivity ratio [1],Cardiotoxicity [4] [µM],ILS at 10 mg/kg (Mus musculus [5]) [%],IC50 (WiDr [6]) [µM],ILS at 4 mg/kg (Mus musculus [7]) [%],ILS at 8 mg/kg (Mus musculus [8]) [%],IC50 (WiDr [9]) [µM],ILS at 10 mg/kg (Mus musculus [10]) [%],ILS at 15 mg/kg (Mus musculus [11]) [%],ILS at 5 mg/kg (Mus musculus [12]) [%],ILS at 4.5 mg/kg (Mus musculus [13]) [%],ILS at 1.6 mg/kg (Mus musculus [14]) [%]
0.0054,0.0079,0.012,CN(C)CCN1C(=O)c2c(N)ccc3cc4ccccc4c(c23)C1=O,48,0.434,,,,,,,,,,
0.049,0.219,0.049,CC(=O)Nc1ccc2cc3cccc4c3c(c2c1)C(=O)N(CCN(C)C)C4=O,120,7.786,,0.009,,,0.05,,,,,
0.0027,0.016,0.014,CN(C)CCN1C(=O)c2cccc3cc4cc(N)ccc4c(c23)C1=O,39,0.813,,,,,,,,,,
0.05,0.02,0.05,CN(C)CCN1C(=O)c2cccc3cc4c([N+](=O)[O-])cccc4c(c23)C1=O,14,0.65,,,,,,,,,,
0.023,0.05,0.226,CN(C)CCN1C(=O)c2cccc3cc4cccc([N+](=O)[O-])c4c(c23)C1=O,80,8.647,,,,,,,,,,
0.0062,0.015,0.02,CN(C)CCN1C(=O)c2cc(N)cc3cc4ccccc4c(c23)C1=O,101,1.724,,,,,,,,,,
0.019,0.073,0.061,CC(=O)Nc1cc2c3c(c4ccccc4cc3c1)C(=O)N(CCN(C)C)C2=O,3.5,0.177,,,,,,,,,,
0.044,0.015,0.033,CN(C)CCN1C(=O)c2cc(NC(=O)C(C)(C)C)cc3cc4ccccc4c(c23)C1=O,9.5,0.662,,,,,,,,,,
0.0054,0.027,0.068,CN(C)CCN1C(=O)c2ccc(N)c3cc4ccccc4c(c23)C1=O,20,1.486,,,,,,,,,,
